Test results: ChEMBL document CHEMBL1138533 (Antimicrob Agents Chemother, 2007)

Tests used:
Type in all cases: ADME, organism-based
[1] = Half life in beta lactamase-negative Haemophilus influenzae pharmacokinetic simulation model dosed as amoxicillin-clavulanic acid at simulated human serum concentration of 2000/125 mg, po bid after 48 hrs
[2] = Unbound drug concentration in beta lactamase-negative Haemophilus influenzae pharmacokinetic simulation model dosed as amoxicillin-clavulanic acid at simulated human serum concentration of 2000/125 mg, po bid after 2 hrs
Procedure, shortened: (§1)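 Two-compartment hollow-fibre dynamic model at 37°C, Haemophilus test medium; total or free serum profiles of oral bid regimens simulated over 48 h by computer-controlled peristaltic dilution. […] Parameters from noncompartmental analysis: Cmax/Tmax observed, AUC0-24 by linear-log trapezoidal rule. Triplicate.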

[3] = Cmax in beta lactamase-negative Haemophilus influenzae pharmacokinetic simulation model dosed as amoxicillin-clavulanic acid at simulated human serum concentration of 2000/125 mg, po bid after 48 hrs
[4] = Unbound drug concentration in beta lactamase-negative Haemophilus influenzae pharmacokinetic simulation model dosed as amoxicillin-clavulanic acid at simulated human serum concentration of 2000/125 mg, po bid after 6 hrs; procedure, shortened: as §1
[5] = fTmax in beta lactamase-negative Haemophilus influenzae pharmacokinetic simulation model dosed as amoxicillin-clavulanic acid at simulated human serum concentration of 2000/125 mg, po bid after 48 hrs; conditions: read-out: fTmax; procedure, shortened: as §1
[6] = Unbound drug concentration in beta lactamase-negative Haemophilus influenzae pharmacokinetic simulation model dosed as amoxicillin-clavulanic acid at simulated human serum concentration of 2000/125 mg, po bid after 8 hrs; procedure, shortened: as §1
[7] = fAUC (0 to 24 hrs) in beta lactamase-negative Haemophilus influenzae pharmacokinetic simulation model dosed as amoxicillin-clavulanic acid at simulated human serum concentration of 2000/125 mg, po bid after 48 hrs; conditions: in vivo; procedure, shortened: as §1
[8] = Unbound drug concentration in beta lactamase-positive Haemophilus influenzae pharmacokinetic simulation model dosed as amoxicillin-clavulanic acid at simulated human serum concentration of 2000/125 mg, po bid after 6 hrs; conditions: in vivo; procedure, shortened: as §1
[9] = Unbound drug concentration in beta lactamase-positive Haemophilus influenzae pharmacokinetic simulation model dosed as amoxicillin-clavulanic acid at simulated human serum concentration of 2000/125 mg, po bid after 1.5 hr; procedure, shortened: as §1
[10] = Unbound drug concentration in beta lactamase-positive Haemophilus influenzae pharmacokinetic simulation model dosed as amoxicillin-clavulanic acid at simulated human serum concentration of 2000/125 mg, po bid after 2 hrs; conditions: in vivo; procedure, shortened: as §1
[11] = Unbound drug concentration in beta lactamase-negative Haemophilus influenzae pharmacokinetic simulation model dosed as amoxicillin-clavulanic acid at simulated human serum concentration of 2000/125 mg, po bid after 3 hrs; procedure, shortened: as §1
[12] = Unbound drug concentration in beta lactamase-negative Haemophilus influenzae pharmacokinetic simulation model dosed as amoxicillin-clavulanic acid at simulated human serum concentration of 2000/125 mg, po bid after 1.5 hr; procedure, shortened: as §1
[13] = Unbound drug concentration in beta lactamase-positive Haemophilus influenzae pharmacokinetic simulation model dosed as amoxicillin-clavulanic acid at simulated human serum concentration of 2000/125 mg, po bid after 3 hrs; conditions: in vivo; procedure, shortened: as §1
[14] = Unbound drug concentration in beta lactamase-positive Haemophilus influenzae pharmacokinetic simulation model dosed as amoxicillin-clavulanic acid at simulated human serum concentration of 2000/125 mg, po bid after 10 hrs; conditions: in vivo; procedure, shortened: as §1
[15] = Half life of free unbound fraction in beta lactamase-negative Haemophilus influenzae pharmacokinetic simulation model dosed as amoxicillin-clavulanic acid at simulated human serum concentration of 2000/125 mg, po bid after 48 hrs; conditions: read-out: ft1/2 (converted)
[16] = Tmax in beta lactamase-negative Haemophilus influenzae pharmacokinetic simulation model dosed as amoxicillin-clavulanic acid at simulated human serum concentration of 2000/125 mg, po bid after 48 hrs; procedure, shortened: as §1
[17] = Drug concentration in beta lactamase-negative Haemophilus influenzae pharmacokinetic simulation model dosed as amoxicillin-clavulanic acid at simulated human serum concentration of 2000/125 mg, po bid after 10 hrs; conditions: in vivo
[18] = fCmax in beta lactamase-negative Haemophilus influenzae pharmacokinetic simulation model dosed as amoxicillin-clavulanic acid at simulated human serum concentration of 2000/125 mg, po bid after 48 hrs; conditions: in vivo; procedure, shortened: as §1
[19] = Unbound drug concentration in beta lactamase-positive Haemophilus influenzae pharmacokinetic simulation model dosed as amoxicillin-clavulanic acid at simulated human serum concentration of 2000/125 mg, po bid after 4 hrs; procedure, shortened: as §1
[20] = Unbound drug concentration in beta lactamase-negative Haemophilus influenzae pharmacokinetic simulation model dosed as amoxicillin-clavulanic acid at simulated human serum concentration of 2000/125 mg, po bid after 10 hrs; procedure, shortened: as §1
[21] = Drug concentration in beta lactamase-negative Haemophilus influenzae pharmacokinetic simulation model dosed as amoxicillin-clavulanic acid at simulated human serum concentration of 2000/125 mg, po bid after 2 hrs; conditions: in vivo
[22] = fCmax in beta lactamase-positive Haemophilus influenzae pharmacokinetic simulation model dosed as amoxicillin-clavulanic acid at simulated human serum concentration of 2000/125 mg, po bid after 48 hrs; conditions: in vivo; procedure, shortened: as §1
[23] = Cmax in beta lactamase-positive Haemophilus influenzae pharmacokinetic simulation model dosed as amoxicillin-clavulanic acid at simulated human serum concentration of 2000/125 mg, po bid after 48 hrs
[24] = Drug concentration in beta lactamase-positive Haemophilus influenzae pharmacokinetic simulation model dosed as amoxicillin-clavulanic acid at simulated human serum concentration of 2000/125 mg, po bid after 4 hrs; conditions: in vivo
[25] = AUC (0 to 24 hrs) in beta lactamase-negative Haemophilus influenzae pharmacokinetic simulation model dosed as amoxicillin-clavulanic acid at simulated human serum concentration of 2000/125 mg, po bid after 48 hrs
[26] = fAUC (0 to 24 hrs) in beta lactamase-positive Haemophilus influenzae pharmacokinetic simulation model dosed as amoxicillin-clavulanic acid at simulated human serum concentration of 2000/125 mg, po bid after 48 hrs; conditions: in vivo; procedure, shortened: as §1
[27] = Unbound drug concentration in beta lactamase-positive Haemophilus influenzae pharmacokinetic simulation model dosed as amoxicillin-clavulanic acid at simulated human serum concentration of 2000/125 mg, po bid after 8 hrs; conditions: in vivo; procedure, shortened: as §1
[28] = Drug concentration in beta lactamase-positive Haemophilus influenzae pharmacokinetic simulation model dosed as amoxicillin-clavulanic acid at simulated human serum concentration of 2000/125 mg, po bid after 12 hrs; conditions: in vivo
[29] = Drug concentration in beta lactamase-positive Haemophilus influenzae pharmacokinetic simulation model dosed as amoxicillin-clavulanic acid at simulated human serum concentration of 2000/125 mg, po bid after 6 hrs; conditions: in vivo
[30] = Unbound drug concentration in beta lactamase-negative Haemophilus influenzae pharmacokinetic simulation model dosed as amoxicillin-clavulanic acid at simulated human serum concentration of 2000/125 mg, po bid after 1 hr; procedure, shortened: as §1
[31] = AUC (0 to 24 hrs) in beta lactamase-positive Haemophilus influenzae pharmacokinetic simulation model dosed as amoxicillin-clavulanic acid at simulated human serum concentration of 2000/125 mg, po bid after 48 hrs
[32] = Drug concentration in beta lactamase-positive Haemophilus influenzae pharmacokinetic simulation model dosed as amoxicillin-clavulanic acid at simulated human serum concentration of 2000/125 mg, po bid after 3 hrs; conditions: in vivo
[33] = Unbound drug concentration in beta lactamase-positive Haemophilus influenzae pharmacokinetic simulation model dosed as amoxicillin-clavulanic acid at simulated human serum concentration of 2000/125 mg, po bid after 12 hrs; conditions: in vivo; procedure, shortened: as §1
[34] = Unbound drug concentration in beta lactamase-negative Haemophilus influenzae pharmacokinetic simulation model dosed as amoxicillin-clavulanic acid at simulated human serum concentration of 2000/125 mg, po bid after 12 hrs; procedure, shortened: as §1
[35] = Unbound drug concentration in beta lactamase-positive Haemophilus influenzae pharmacokinetic simulation model dosed as amoxicillin-clavulanic acid at simulated human serum concentration of 2000/125 mg, po bid after 1 hr; procedure, shortened: as §1
[36] = Drug concentration in beta lactamase-positive Haemophilus influenzae pharmacokinetic simulation model dosed as amoxicillin-clavulanic acid at simulated human serum concentration of 2000/125 mg, po bid after 1 hr; conditions: in vivo
[37] = Drug concentration in beta lactamase-positive Haemophilus influenzae pharmacokinetic simulation model dosed as amoxicillin-clavulanic acid at simulated human serum concentration of 2000/125 mg, po bid after 10 hrs
[38] = Unbound drug concentration in beta lactamase-negative Haemophilus influenzae pharmacokinetic simulation model dosed as amoxicillin-clavulanic acid at simulated human serum concentration of 2000/125 mg, po bid after 4 hrs; procedure, shortened: as §1
[39] = Drug concentration in beta lactamase-negative Haemophilus influenzae pharmacokinetic simulation model dosed as amoxicillin-clavulanic acid at simulated human serum concentration of 2000/125 mg, po bid after 1 hr
[40] = Drug concentration in beta lactamase-negative Haemophilus influenzae pharmacokinetic simulation model dosed as amoxicillin-clavulanic acid at simulated human serum concentration of 2000/125 mg, po bid after 3 hrs; conditions: in vivo
[41] = Protein binding in beta lactamase-negative Haemophilus influenzae pharmacokinetic simulation model dosed as amoxicillin-clavulanic acid at simulated human serum concentration of 2000/125 mg, po bid after 48 hrs; conditions: read-out: PB (converted)

CC1(C)S[C@@H]2[C@H](NC(=O)[C@H](N)c3ccc(O)cc3)C(=O)N2[C@H]1C(=O)O [AMOXICILLIN]
half-life [1]: 1.3 h
Drug uptake [2]: 11.8 µg/mL
Cmax [3]: 17200 ng/mL
Drug uptake [4]: 5 µg/mL
Tmax [5]: 1.5 h
Drug uptake [6]: 1.7 µg/mL
fAUC [7]: 60700 ng·h/mL
Drug uptake [8]: < 0.03 µg/mL
Drug uptake [9]: 13.3 µg/mL
Drug uptake [10]: 7.8 µg/mL
Drug uptake [11]: 10.1 µg/mL
Drug uptake [12]: 13.6 µg/mL
Drug uptake [13]: 2.9 µg/mL
Drug uptake [14]: < 0.03 µg/mL
half-life [15]: 1.4 h
Tmax [16]: 1.5 h
Drug uptake [17]: 0.8 µg/mL
fCmax [18]: 13.6 µg/mL
Drug uptake [19]: 0.8 µg/mL
Drug uptake [20]: 0.6 µg/mL
Drug uptake [21]: 15.5 µg/mL
fCmax [22]: 13.3 µg/mL
Cmax [23]: 17400 ng/mL
Drug uptake [24]: 5.5 µg/mL
AUC at 24 h [25]: 73100 ng·h/mL
fAUC [26]: 22500 ng·h/mL
Drug uptake [27]: < 0.03 µg/mL
Drug uptake [28]: < 0.03 µg/mL
Drug uptake [29]: 2.1 µg/mL
Drug uptake [30]: 10.4 µg/mL
AUC at 24 h [31]: 48700 ng·h/mL
Drug uptake [32]: 10.5 µg/mL
Drug uptake [33]: < 0.03 µg/mL
Drug uptake [34]: 0.3 µg/mL
Drug uptake [35]: 9.9 µg/mL
Drug uptake [36]: 11.6 µg/mL
Drug uptake [37]: < 0.03 µg/mL
Drug uptake [38]: 8.2 µg/mL
Drug uptake [39]: 11.6 µg/mL

O=C(O)[C@H]1/C(=C/CO)O[C@@H]2CC(=O)N21 [CLAVULANIC ACID]
Drug uptake [40]: 0.7 µg/mL
half-life [1]: 1 h
Drug uptake [2]: 1 µg/mL
Cmax [3]: 2100 ng/mL
Drug uptake [4]: 0.1 µg/mL
Tmax [5]: 1.5 h
Drug uptake [6]: < 0.03 µg/mL
fAUC [7]: 2900 ng·h/mL
Drug uptake [8]: 0.1 µg/mL
Drug uptake [9]: 1.4 µg/mL
Drug uptake [10]: 1 µg/mL
Drug uptake [11]: 0.5 µg/mL
Drug uptake [12]: 1.5 µg/mL
Drug uptake [13]: 0.4 µg/mL
Drug uptake [14]: < 0.03 µg/mL
half-life [15]: 1 h
Tmax [16]: 1.5 h
Drug uptake [17]: < 0.03 µg/mL
fCmax [18]: 1.5 µg/mL
Drug uptake [19]: 0.1 µg/mL
Drug uptake [20]: < 0.03 µg/mL
Drug uptake [21]: 1.4 µg/mL
fCmax [22]: 1.4 µg/mL
Cmax [23]: 2100 ng/mL
Drug uptake [24]: 0.4 µg/mL
AUC at 24 h [25]: 4700 ng·h/mL
fAUC [26]: 2800 ng·h/mL
Drug uptake [27]: < 0.03 µg/mL
Drug uptake [28]: < 0.03 µg/mL
Drug uptake [29]: 0.1 µg/mL
Drug uptake [30]: 0.9 µg/mL
AUC at 24 h [31]: 4500 ng·h/mL
Drug uptake [32]: 0.7 µg/mL
Drug uptake [33]: < 0.03 µg/mL
Drug uptake [34]: < 0.03 µg/mL
fraction unbound at 48 h [41]: 0.75
Drug uptake [35]: 0.9 µg/mL
Drug uptake [36]: 1.2 µg/mL
Drug uptake [37]: < 0.03 µg/mL
Drug uptake [38]: 0.2 µg/mL
Drug uptake [39]: 1.3 µg/mL
